The source of these data is the RNAGym collection of RNA variant scans (doi:10.1101/gad.245936.114).

Sequences and labels used below:
B1: tRNA (parent)
chain: CUCUCGGUAGCCAAGUUGGUUUAAGGCGCAAGACUUUAAUUUAUCACUACGAAAUCUUGAGAUCGGGCGUUCGACUCGCCCCCGGGAGAUUUUUUCCUCGAGCAA

This sample holds only a part of the variants without activity.

Variants of B1 are the subject of the series. The experiment in a line: nonsense suppression (GFP-seq) (ratio to wild type); higher = more function; SUP4oc tRNA, yeast GFP reporter sort-seq. In a few lines: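 Yeast were grown in raffinose/galactose medium with 80 mg/L adenine, each strain bearing a genome-integrated ochre-suppressor tRNA variant from a ~3% random-mutation library, a galactose-driven GFP ochre reporter, and RFP. After sorting into GFP/RFP bins, every bin was sequenced on an Illumina platform at phred ≥30. The GFPSEQ value, a measure of nonsense suppression, is the weighted bin median GFP/RFP relative to the unmutated parent tRNA, using each variant's estimated cell share per bin as the weight. Only variants with ≥100 reads and ≥30 cells were included.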
Regarding CUCUCGGUAGCCAAGUUGGUUUAAGGCGCAAGACUUUAAUUUAUCACUACGAAAUCUUGAGAUCGGGCGUUCGACUCGCCCCCGAGACAUUUUUUCCUCGAGCAA [G85A G88C], the nonsense suppression was at most 0.026. For the variant CUCUCGGUAGCCAAGUUGGUUUAAGGCGCAAGACUUUAAUUUAUCACUACGAAAUCUUGAGAUCGGGCGUUCGACUCGCCCCUUGGAGAUUUUUUCCUCGAGCAA [C83U G84U], the nonsense suppression was 0.027.

CUCUCGGUAGCCAAGUUGGUUUAAGGCGCAAGACUUUAAUUUAUCACUACGAAAUCUUGAGAUCGGGCGUUCGACUCGCCCACGUGAGAUUUUUUCCUCGAGCAA [C82A G85U]: the nonsense suppression is 0.0445.

For CUCUCGGUAGCCAAGUUGGUUUAAGGCGCAAGACUUUAAUUUAUCACUACGAAAUCUUGAGAUCGGGCGUUCGACUCGCCCCCGAGAGAUUUUUUCCUCGAGCAA [G85A], the nonsense suppression was 0.982. Take CUCUCGGUAGCCAAGUUGGUUUAAGGCGCAAGACUUUAAUUUAUCACUACGAAAUCUUGAGAUCGGGCGUUCGACUCGCCCCCGUGAGAUUUUUUCCUCGAGCAA [G85U]: the nonsense suppression is 1.12. Turning to CUCUCGGUAGCCAAGUUGGUUUAAGGCGCAAGACUUUAAUUUAUCACUACGAAAUCUUGAGAUCGGGCGUUCGACUCGCCCCCGCGAGAUUUUUUCCUCGAGCAA [G85C], the nonsense suppression worked out at 0.163. With CUCUCGGUAGCCAAGUUGGUUUAAGGCGCAAGACUUUAAUUUAUCACUACGAAAUCUUGAGAUCGGGCGUUCGACUCGCCCCCGGCAGAUUUUUUCCUCGAGCAA [G86C], the nonsense suppression is at most 0.026. CUCUCGGUAGCCAAGUUGGUUUAAGGCGCAAGACUUUAAUUUAUCACUACGAAAUCUUGAGAUCGGGCGUUCGACUCGCCCCCGGUAGAUUUUUUCCUCGAGCAA [G86U]: the nonsense suppression was at most 0.026. Regarding CUCUCGGUAGCCAAGUUGGUUUAAGGCGCAAGACUUUAAUUUAUCACUACGAAAUCUUGAGAUCGGGCGUUCGACUCGCCCACGGGUGAUUUUUUCCUCGAGCAA [C82A A87U], the nonsense suppression is at most 0.026. Consider CUCUCGGUAGCCAAGUUGGUUUAAGGCGCAAGACUUUAAUUUAUCACUACGAAAUCUUGAGAUCGGGCGUUCGACUCGCCCUCGAGAGAUUUUUUCCUCGAGCAA [C82U G85A], for which the nonsense suppression turned out to be 0.99. On to CUCUCGGUAGCCAAGUUGGUUUAAGGCGCAAGACUUUAAUUUAUCACUACGAAAUCUUGAGAUCGGGCGUUCGACUCGCCCCCGGUUGAUUUUUUCCUCGAGCAA [G86U A87U], for which the nonsense suppression is at most 0.026. As for CUCUCGGUAGCCAAGUUGGUUUAAGGCGCAAGACUUUAAUUUAUCACUACGAAAUCUUGAGAUCGGGCGUUCGACUCGCCCCUGGGAGAUUUUUUCCUCGAGCAA [C83U], the nonsense suppression worked out at 0.535. For CUCUCGGUAGCCAAGUUGGUUUAAGGCGCAAGACUUUAAUUUAUCACUACGAAAUCUUGAGAUCGGGCGUUCGACUCGCCCCCCCGAGAUUUUUUCCUCGAGCAA [G84C G85C], the nonsense suppression was found to be 0.0289. With CUCUCGGUAGCCAAGUUGGUUUAAGGCGCAAGACUUUAAUUUAUCACUACGAAAUCUUGAGAUCGGGCGUUCGACUCGCCCCCGAGUGAUUUUUUCCUCGAGCAA [G85A A87U], the nonsense suppression worked out at 0.19. For CUCUCGGUAGCCAAGUUGGUUUAAGGCGCAAGACUUUAAUUUAUCACUACGAAAUCUUGAGAUCGGGCGUUCGACUCGCCCCCGAGGGAUUUUUUCCUCGAGCAA [G85A A87G], the nonsense suppression turned out to be 1.18.

On to CUCUCGGUAGCCAAGUUGGUUUAAGGCGCAAGACUUUAAUUUAUCACUACGAAAUCUUGAGAUCGGGCGUUCGACUCGCCCCCGGCGGAUUUUUUCCUCGAGCAA [G86C A87G], for which the nonsense suppression stood at 0.0881. On to CUCUCGGUAGCCAAGUUGGUUUAAGGCGCAAGACUUUAAUUUAUCACUACGAAAUCUUGAGAUCGGGCGUUCGACUCGCCCCCGCGAGCUUUUUUCCUCGAGCAA [G85C A89C], for which the nonsense suppression is at most 0.026. As for CUCUCGGUAGCCAAGUUGGUUUAAGGCGCAAGACUUUAAUUUAUCACUACGAAAUCUUGAGAUCGGGCGUUCGACUCGCCCCCAGUAGAUUUUUUCCUCGAGCAA [G84A G86U], the nonsense suppression is at most 0.026.

On to CUCUCGGUAGCCAAGUUGGUUUAAGGCGCAAGACUUUAAUUUAUCACUACGAAAUCUUGAGAUCGGGCGUUCGACUCGCCCACUGGAGAUUUUUUCCUCGAGCAA [C82A G84U], for which the nonsense suppression was at most 0.026.

Take CUCUCGGUAGCCAAGUUGGUUUAAGGCGCAAGACUUUAAUUUAUCACUACGAAAUCUUGAGAUCGGGCGUUCGACUCGCCCUCGGGAGAUUUUUUCCUCGAGCAA [C82U]: the nonsense suppression came out at 1.05. Take CUCUCGGUAGCCAAGUUGGUUUAAGGCGCAAGACUUUAAUUUAUCACUACGAAAUCUUGAGAUCGGGCGUUCGACUCGCCCCUGGAAGAUUUUUUCCUCGAGCAA [C83U G86A]: the nonsense suppression was at most 0.026.

Regarding CUCUCGGUAGCCAAGUUGGUUUAAGGCGCAAGACUUUAAUUUAUCACUACGAAAUCUUGAGAUCGGGCGUUCGACUCGCCCCCGUGAAAUUUUUUCCUCGAGCAA [G85U G88A], the nonsense suppression stood at 0.0446. In the case of CUCUCGGUAGCCAAGUUGGUUUAAGGCGCAAGACUUUAAUUUAUCACUACGAAAUCUUGAGAUCGGGCGUUCGACUCGCCCCUGGGUGAUUUUUUCCUCGAGCAA [C83U A87U], the nonsense suppression was at most 0.026. For CUCUCGGUAGCCAAGUUGGUUUAAGGCGCAAGACUUUAAUUUAUCACUACGAAAUCUUGAGAUCGGGCGUUCGACUCGCCCCUGGGGGAUUUUUUCCUCGAGCAA [C83U A87G], the nonsense suppression was determined as 0.0621. On to CUCUCGGUAGCCAAGUUGGUUUAAGGCGCAAGACUUUAAUUUAUCACUACGAAAUCUUGAGAUCGGGCGUUCGACUCGCCCCCAGGAUAUUUUUUCCUCGAGCAA [G84A G88U], for which the nonsense suppression was at most 0.026. As for CUCUCGGUAGCCAAGUUGGUUUAAGGCGCAAGACUUUAAUUUAUCACUACGAAAUCUUGAGAUCGGGCGUUCGACUCGCCCCCAGGGGAUUUUUUCCUCGAGCAA [G84A A87G], the nonsense suppression came to 0.157. As for CUCUCGGUAGCCAAGUUGGUUUAAGGCGCAAGACUUUAAUUUAUCACUACGAAAUCUUGAGAUCGGGCGUUCGACUCGCCCAUGGGAGAUUUUUUCCUCGAGCAA [C82A C83U], the nonsense suppression was at most 0.026.
